Test results from ChEMBL document CHEMBL1124084, “Studies on scavengers of active oxygen species. 1. Synthesis and biological activity of 2-O-alkylascorbic acids” (J Med Chem, 1988).

Legend:
Rattus norvegicus [1] = test: Effect of AOS scavenger on premeture ventricular complexes PVCs, arrhythmias induced by ischemia-reperfusion in anesthetized rat, duration at 20 mg/kg; PVSc/min; type: functional, Cardiac ventricle
In short: (§1)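 Male SD rats (9–13 weeks, 250–370 g) under pentobarbital anesthesia with artificial respiration underwent thoracotomy and LAD coronary occlusion followed by reperfusion. Dosing was oral, 20 mg/kg at 24 h and again 20 mg/kg at 5 min before occlusion. VF and VT incidence, frequency and duration, and mean PVCs/min were recorded at 10 min postreperfusion.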

Rattus norvegicus [2] = test: Effect of AOS scavenger on ventricular tachycardia (VT),arrhythmias induced by ischemia-reperfusion in anesthetized rat, duration at 20 mg/kg; type: functional, Cardiac ventricle; in short: as §1
Rattus norvegicus [3] = test: Effect of AOS scavenger on ventricular tachycardia (VT), arrhythmias induced by ischemia-reperfusion in anesthetized rat, frequency, times at 20 mg/kg; type: functional, Cardiac ventricle; in short: as §1
Rattus norvegicus [4] = test: Effect of AOS scavenger on ventricular fibrillation (VF),arrhythmias induced by ischemia-reperfusion in anesthetized rat, duration at 20 mg/kg; type: functional, Cardiac ventricle; in short: as §1
Rattus norvegicus [5] = test: Effect of AOS scavenger on ventricular fibrillation (VF), arrhythmias induced by ischemia-reperfusion in anesthetized rat, frequency, times at 20 mg/kg; type: functional, Cardiac ventricle; in short: as §1
Rattus norvegicus [6] = test: Effect of AOS scavenger on ventricular fibrillation (VF),arrhythmias induced by ischemia-reperfusion in anesthetized rat, incidence at 20 mg/kg; 4/8; type: functional, Cardiac ventricle; in short: as §1
Rattus norvegicus [7] = test: Effect of AOS scavenger on ventricular tachycardia (VT),arrhythmias induced by ischemia-reperfusion in anesthetized rat, incidence at 20 mg/kg; 8/8; type: functional, Cardiac ventricle; in short: as §1
Rattus norvegicus [8] = test: Effect of AOS scavenger on premeture ventricular complexes PVCs, arrhythmias induced by ischemia-reperfusion in anesthetized rat, duration at 10 mg/kg; type: functional, Cardiac ventricle; details: 10 mg/kg
Rattus norvegicus [9] = test: Effect of AOS scavenger on premeture ventricular complexes PVCs, arrhythmias induced by ischemia-reperfusion in anesthetized rat, duration at 1 mg/kg; type: functional, Cardiac ventricle
Rattus norvegicus [10] = test: Effect of AOS scavenger on premeture ventricular complexes PVCs, arrhythmias induced by ischemia-reperfusion in anesthetized rat, duration at 3 mg/kg; type: functional, Cardiac ventricle
Rattus norvegicus [11] = test: Effect of AOS scavenger on ventricular tachycardia (VT),arrhythmias induced by ischemia-reperfusion in anesthetized rat, duration at 10 mg/kg; type: functional, Cardiac ventricle; details: 10 mg/kg
Rattus norvegicus [12] = test: Effect of AOS scavenger on ventricular tachycardia (VT),arrhythmias induced by ischemia-reperfusion in anesthetized rat, duration at 3 mg/kg; type: functional, Cardiac ventricle
Rattus norvegicus [13] = test: Effect of AOS scavenger on ventricular tachycardia (VT),arrhythmias induced by ischemia-reperfusion in anesthetized rat duration at 1 mg/kg; type: functional, Cardiac ventricle
Rattus norvegicus [14] = test: Effect of AOS scavenger on ventricular tachycardia (VT),arrhythmias induced by ischemia-reperfusion in anesthetized rat, frequency, times at 1 mg/kg; type: functional, Cardiac ventricle
Rattus norvegicus [15] = test: Effect of AOS scavenger on ventricular tachycardia (VT),arrhythmias induced by ischemia-reperfusion in anesthetized rat, frequency, times at 3 mg/kg; type: functional, Cardiac ventricle
Rattus norvegicus [16] = test: Effect of AOS scavenger on ventricular tachycardia (VT), arrhythmias induced by ischemia-reperfusion in anesthetized rat, frequency, timesat 10 mg/kg; type: functional, Cardiac ventricle
Rattus norvegicus [17] = test: Effect of AOS scavenger on ventricular fibrillation (VF),arrhythmias induced by ischemia-reperfusion in anesthetized rat, duration at 1 mg/kg; type: functional, Cardiac ventricle
Rattus norvegicus [18] = test: Effect of AOS scavenger on ventricular fibrillation (VF),arrhythmias induced by ischemia-reperfusion in anesthetized rat, duration at 3 mg/kg; type: functional, Cardiac ventricle
Rattus norvegicus [19] = test: Effect of AOS scavenger on ventricular fibrillation (VF), arrhythmias induced by ischemia-reperfusion in anesthetized rat, frequency, times at 10 mg/kg; type: functional, Cardiac ventricle; details: 10 mg/kg
Rattus norvegicus [20] = test: Effect of AOS scavenger on ventricular fibrillation (VF), arrhythmias induced by ischemia-reperfusion in anesthetized rat, frequency, times at 1 mg/kg; type: functional, Cardiac ventricle
Rattus norvegicus [21] = test: Effect of AOS scavenger on ventricular fibrillation (VF), arrhythmias induced by ischemia-reperfusion in anesthetized rat, frequency, timesat 3 mg/kg; type: functional, Cardiac ventricle
Rattus norvegicus [22] = species on record: Rattus norvegicus; test: Inhibition of lipid peroxidation was determined with rat brain tissue homogenates; type: functional
In short: (§2)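 Brains excised from male SD rats (12 weeks), exsanguinated under pentobarbital anesthesia; 5% homogenate in phosphate buffer pH 7.4 incubated with test drug 1 h at 37 °C; lipid peroxide quantified by thiobarbituric acid method.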

Rattus norvegicus [23] = test: Effect of AOS scavenger on ventricular fibrillation (VF),arrhythmias induced by ischemia-reperfusion in anesthetized rat, incidence at 10 mg/kg; 4/13; type: functional, Cardiac ventricle
Rattus norvegicus [24] = test: Effect of AOS scavenger on ventricular fibrillation (VF),arrhythmias induced by ischemia-reperfusion in anesthetized rat, incidence at 1 mg/kg; 5/14; type: functional, Cardiac ventricle
Rattus norvegicus [25] = test: Effect of AOS scavenger on ventricular fibrillation (VF),arrhythmias induced by ischemia-reperfusion in anesthetized rat, incidence at 3 mg/kg; 3/10; type: functional, Cardiac ventricle
Rattus norvegicus [26] = test: Effect of AOS scavenger on ventricular tachycardia (VT),arrhythmias induced by ischemia-reperfusion in anesthetized rat, incidence at 10 mg/kg; 13/13; type: functional, Cardiac ventricle
Rattus norvegicus [27] = test: Effect of AOS scavenger on ventricular tachycardia (VT),arrhythmias induced by ischemia-reperfusion in anesthetized rat, incidence at 3 mg/kg; 10/10; type: functional, Cardiac ventricle
Rattus norvegicus [28] = test: Effect of AOS scavenger on ventricular fibrillation (VF),arrhythmias induced by ischemia-reperfusion in anesthetized rat, duration at 10 mg/kg; type: functional, Cardiac ventricle
Rattus norvegicus [29] = test: Effect of AOS scavenger on ventricular tachycardia (VT), arrhythmias induced by ischemia-reperfusion in anesthetized rat, duration at 100 mg/kg; type: functional, Cardiac ventricle
Rattus norvegicus [30] = test: Effect of AOS scavenger on ventricular fibrillation (VF), arrhythmias induced by ischemia-reperfusion in anesthetized rat, duration at 100 mg/kg; type: functional, Cardiac ventricle
Rattus norvegicus [31] = test: Effect of AOS scavenger on ventricular fibrillation (VF), arrhythmias induced by ischemia-reperfusion in anesthetized rat, frequency, times at 100 mg/kg; type: functional, Cardiac ventricle
Rattus norvegicus [32] = test: Effect of AOS scavenger on ventricular tachycardia (VT), arrhythmias induced by ischemia-reperfusion in anesthetized rat, frequency, times at 100 mg/kg; type: functional, Cardiac ventricle
Rattus norvegicus [33] = test: Effect of AOS scavenger on ventricular fibrillation (VF), arrhythmias induced by ischemia-reperfusion in anesthetized rat, incidence at 100 mg/kg; 4/10; type: functional, Cardiac ventricle
Rattus norvegicus [34] = test: Effect of AOS scavenger on ventricular tachycardia (VT), arrhythmias induced by ischemia-reperfusion in anesthetized rat, incidence at 100 mg/kg; 7/10; type: functional, Cardiac ventricle
Rattus norvegicus [35] = test: Effect of AOS scavenger on premeture ventricular complexes PVCs, arrhythmias induced by ischemia-reperfusion in anesthetized rat, frequency per minute at 100 mg/kg
Rattus norvegicus [36] = test: Effect of AOS scavenger on ventricular tachycardia (VT), arrhythmias induced by ischemia-reperfusion in anesthetized rat, frequency, times at 10 mg/kg; type: functional, Cardiac ventricle
Rattus norvegicus [37] = test: Effect of AOS scavenger on ventricular fibrillation (VF), arrhythmias induced by ischemia-reperfusion in anesthetized rat, duration at 10 mg/kg; type: functional, Cardiac ventricle
Rattus norvegicus [38] = species on record: Rattus norvegicus; test: Inhibition of lipid peroxidation was determined with rat brain tissue homogenates.; type: functional; in short: as §2
Rattus norvegicus [39] = test: Effect of AOS scavenger on ventricular fibrillation (VF),arrhythmias induced by ischemia-reperfusion in anesthetized rat, incidence at 10 mg/kg; 5/5; type: functional, Cardiac ventricle
Rattus norvegicus [40] = test: Effect of AOS scavenger on ventricular tachycardia (VT),arrhythmias induced by ischemia-reperfusion in anesthetized rat incidence at 10 mg/kg; 4/5; type: functional, Cardiac ventricle

Question: How did the Activity (Rattus norvegicus [1]) turn out when Oc1ncnc2[nH]ncc12 [ALLOPURINOL] was run?
Answer: 2.7 min

Question: And the Duration (Rattus norvegicus [2])?
Answer: 5.9 s

Question: What about the Frequency (Rattus norvegicus [3]) of the same compound?
Answer: 3.1

Question: What about the Duration (Rattus norvegicus [4]) of the same compound?
Answer: 1.3 s

Question: What about the Frequency (Rattus norvegicus [5]) of the same compound?
Answer: 0.9

Question: And the Incidence (Rattus norvegicus [6])?
Answer: 4 N

Question: And the Incidence (Rattus norvegicus [7])?
Answer: 8 N

Question: With CCCCCCCCCCCCCCCCCCOC1=C(O)[C@@H](C(O)CO)OC1=O (stereo in doubt; 5k) as the compound, how does the Activity (Rattus norvegicus [8]) read?
Answer: 12 min

Question: What about the Activity (Rattus norvegicus [9]) of the same compound?
Answer: 3.4 min

Question: And the Activity (Rattus norvegicus [10])?
Answer: <4.5 min

Question: What about the Duration (Rattus norvegicus [11]) of the same compound?
Answer: 12 s

Question: What about the Duration (Rattus norvegicus [12]) of the same compound?
Answer: <6.9 s

Question: And the Duration (Rattus norvegicus [13])?
Answer: 11.4 s

Question: What about the Frequency (Rattus norvegicus [14]) of the same compound?
Answer: 4.3

Question: And the Frequency (Rattus norvegicus [15])?
Answer: 4

Question: What about the Frequency (Rattus norvegicus [16]) of the same compound?
Answer: 5.2

Question: What about the Duration (Rattus norvegicus [17]) of the same compound?
Answer: <4.1 s

Question: And the Duration (Rattus norvegicus [18])?
Answer: <1.5 s

Question: And the Frequency (Rattus norvegicus [19])?
Answer: <0.5

Question: And the Frequency (Rattus norvegicus [20])?
Answer: <1.1

Question: What about the Frequency (Rattus norvegicus [21]) of the same compound?
Answer: <0.7

Question: And the IC50 (Rattus norvegicus [22])?
Answer: 4.3 µM

Question: And the Incidence (Rattus norvegicus [23])?
Answer: 4 N

Question: And the Incidence (Rattus norvegicus [24])?
Answer: 5

Question: What about the Incidence (Rattus norvegicus [25]) of the same compound?
Answer: 3 N

Question: And the Incidence (Rattus norvegicus [26])?
Answer: 13 N

Question: What about the Incidence (Rattus norvegicus [27]) of the same compound?
Answer: 10 N

Question: And the Duration (Rattus norvegicus [28])?
Answer: 0.5 s

Question: How did the Duration (Rattus norvegicus [29]) turn out when OC[C@@H](O)[C@@H](O)[C@H](O)[C@H](O)CO [MANNITOL] was run?
Answer: 7.7 s

Question: And the Duration (Rattus norvegicus [30])?
Answer: 1.3 s

Question: And the Frequency (Rattus norvegicus [31])?
Answer: 0.8

Question: And the Frequency (Rattus norvegicus [32])?
Answer: 2.7

Question: And the Incidence (Rattus norvegicus [33])?
Answer: 4 N

Question: What about the Incidence (Rattus norvegicus [34]) of the same compound?
Answer: 7 N

Question: What about the Activity (Rattus norvegicus [35]) of the same compound?
Answer: 4.8 min⁻¹

Question: For CCCCCCCCCCCCCCCCCCOC1=C(O)[C@@H](C(O)CO)OC1=O (stereo in doubt; 8), which PVCs (Rattus norvegicus [8]) is on record?
Answer: < 4 PVCs/min

Question: What about the Duration (Rattus norvegicus [11]) of the same compound?
Answer: 11.8 s

Question: And the Frequency (Rattus norvegicus [36])?
Answer: 3.8

Question: And the Duration (Rattus norvegicus [37])?
Answer: 122.4 s

Question: And the Frequency (Rattus norvegicus [19])?
Answer: 1.6

Question: What about the IC50 (Rattus norvegicus [38]) of the same compound?
Answer: 9.8 µM

Question: What about the Incidence (Rattus norvegicus [39]) of the same compound?
Answer: 5 N

Question: What about the Incidence (Rattus norvegicus [40]) of the same compound?
Answer: 4 N
